Screens (PubChem BioAssay)
A selection: hits, their analogues and other compounds. The true share with any hit is near 1.8%.
NPY Y2 blocker: antagonists of human neuropeptide Y receptor Y2; NPY-Y2 expressing cells, antagonist mode; actives 0.99% (n = 140,000); P49146; inhibition, % at 2.7 µM;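 further: 0% = vehicle with agonist challenge and 100% = reference antagonist with challenge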
Target sequence (P49146 whole entry, looked up): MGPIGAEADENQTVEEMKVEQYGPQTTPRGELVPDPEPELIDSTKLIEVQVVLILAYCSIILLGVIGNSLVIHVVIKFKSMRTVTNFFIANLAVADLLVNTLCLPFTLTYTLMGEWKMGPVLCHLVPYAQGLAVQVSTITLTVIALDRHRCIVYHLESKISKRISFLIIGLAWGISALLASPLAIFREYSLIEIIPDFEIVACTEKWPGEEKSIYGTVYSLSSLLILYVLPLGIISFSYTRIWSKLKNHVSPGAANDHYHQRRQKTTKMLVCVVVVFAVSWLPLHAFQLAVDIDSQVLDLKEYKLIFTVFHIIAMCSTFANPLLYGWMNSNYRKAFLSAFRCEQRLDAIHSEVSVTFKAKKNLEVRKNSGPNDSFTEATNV
NPY-Y2 PAM-ag: human NPY-Y2 potentiation or agonism, primary screen; P49146; cells expressing NPY-Y2, potentiator/agonist read-out; activation, % at 3.6 µM; actives 0.45% (n = 220,000); in the data active means activation above about 27%;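 further: cells stimulated with NPY near EC25 plus isoproterenol at EC100; 0% = vehicle plus submaximal agonist and 100% = vehicle plus saturating agonist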
NPY-Y1 PAM-ag: potentiates or activates human NPY-Y1 receptor; P25929; NPY-Y1 expressing cells, potentiator/agonist activation; activation, % at 3.6 µM; actives 0.37% (n = 220,000); AID 1304; in the data active means activation above about 33%, passing the limit was not always enough;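 further: cells stimulated with NPY at EC10 then isoproterenol at EC100; 0% = low agonist plus stimulus and 100% = saturating agonist plus stimulus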
Target sequence (P25929 whole entry, looked up): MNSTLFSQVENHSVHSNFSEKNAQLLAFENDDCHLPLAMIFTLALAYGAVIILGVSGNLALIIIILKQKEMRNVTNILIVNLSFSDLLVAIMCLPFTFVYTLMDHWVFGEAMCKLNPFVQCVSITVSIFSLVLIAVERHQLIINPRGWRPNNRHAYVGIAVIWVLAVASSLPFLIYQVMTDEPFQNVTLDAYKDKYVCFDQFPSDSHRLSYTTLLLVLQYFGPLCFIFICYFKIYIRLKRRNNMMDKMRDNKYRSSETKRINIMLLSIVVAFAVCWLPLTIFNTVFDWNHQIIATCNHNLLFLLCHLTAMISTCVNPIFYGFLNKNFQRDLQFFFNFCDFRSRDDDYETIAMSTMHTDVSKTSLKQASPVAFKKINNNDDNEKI
NPY Y1 blocker: blocks the human neuropeptide Y Y1 receptor. HEK293-CNG Y1 cells, membrane potential fluorescence; NPY at EC95, then isoproterenol. inhibition, % at 3.6 µM. actives 1% (n = 200,000). AID 1040;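 active means inhibition above the campaign mean inhibition of all tested compounds plus 3 SD, cut at about 20% in these data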;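 further: 0% = DMSO wells given NPY plus isoproterenol and 100% = isoproterenol alone without NPY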
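Material: Y1- and CNG-channel-expressing HEK293 cells / Probe or stimulus: NPY 25 nM then isoproterenol 1 µM plus Ro 20-1724 25 µM / Doses: 3.6 µM single dose, DMSO 0.4% / Schedule: compound incubation 1 h at room temperature, readout 45 min post-stimulation / Signal: membrane potential fluorescence / Benchmarks: isoproterenol-only wells as full block versus NPY-plus-isoproterenol wells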
NPY-Y1 ant conf: confirmation of human neuropeptide Y receptor Y1 antagonists; shares compounds with NPY Y1 blocker; HEK293-CNG NPY-Y1, membrane potential fluorescence, cAMP; NPY challenge against isoproterenol-raised cAMP; inhibition, % at 3.6 µM; actives 21% (n = 1,200); AID 1254; in the data active means inhibition above about 20%;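 further: 0% = vehicle with agonist plus stimulus and 100% = stimulus alone without agonist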
NPY2 antag ctr: antagonizes human NPY-Y2, counter-screen to NPY-Y1 antagonists. inhibition, % at 3.6 µM. HEK293 NPY-Y2 CNG membrane potential fluorescence, antagonism; cells given NPY, then isoproterenol. actives 28% (n = 1,200). shares compounds with NPY Y1 blocker. AID 1255;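 further: 0% = DMSO with agonist challenge and 100% = reference antagonist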
NPY-Y1 confirm: confirmation of human NPY-Y1 receptor potentiators or agonists. activation, % at 3.6 µM. actives 20% (n = 280). cell-based NPY-Y1 potentiator/agonist assay. shares compounds with NPY-Y1 PAM-ag. AID 1546; in the data active means activation above about 45%;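 further: cells challenged with NPY at its EC10 plus isoproterenol stimulus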
NPY-Y2 counter: potentiates or activates NPY-Y2, counter-screen for NPY-Y1 hits | shares compounds with NPY-Y1 PAM-ag | HEK293-CNG cells, membrane-potential fluorescence (FLIPR), 1536-well | actives 20% (n = 280) | activation, % at 3.6 µM; in the data active means activation above about 33%
NPY-Y1 agonist: human NPY-Y1 agonism as potentiator counter-screen. actives 50% (n = 280). activation, % at 3.6 µM. HEK293 Y1-CNGC, membrane potential fluorescence, agonist mode. shares compounds with NPY-Y1 PAM-ag. AID 1697;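 active means percent activation above the mean of DMSO-only control wells plus 3 SD of those wells, cut at about 18% in these data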;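 further: cells challenged with isoproterenol plus Ro 20-1724 with no NPY in test wells; Y1 agonism lowers isoproterenol-driven cAMP and reduces probe fluorescence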
NPY-Y2 agonist: activates human NPY-Y2, counter-screen for NPY-Y1 hits | shares compounds with NPY-Y1 PAM-ag | HEK293 Y2-CNGC, membrane potential fluorescence, agonist mode | activation, % at 3.6 µM | actives 67% (n = 280) | AID 1698;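 active means activation above the solvent-only control wells' mean plus 3 SD, cut at about 11% in these data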;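 further: 0% = DMSO with isoproterenol and 100% = 40 nM NPY maximal response; agonism lowers cAMP so well fluorescence drops in active wells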
CNGC inh 2: CNG channel inhibition, counter-screen for NPY-Y1 potentiators; shares compounds with NPY-Y1 PAM-ag; HEK293-CNG parental, isoproterenol cAMP, membrane potential fluorescence; inhibition, % at 3.6 µM; actives 42% (n = 280);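 active means inhibition above the mean of stimulated solvent-only control wells plus 3 SD, cut at about 22% in these data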;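 further: 0% = isoproterenol-stimulated DMSO wells and 100% = unstimulated DMSO wells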
NPY-Y2 pot conf: confirmation of human NPY-Y2 receptor potentiators or agonists; shares compounds with NPY-Y2 PAM-ag; cell-based NPY-Y2 potentiator/agonist assay; activation, % at 3.6 µM; actives 20% (n = 450); AID 1539; in the data active means activation above about 33%
NPY-Y1 potentiator: potentiates or activates NPY-Y1, counter-screen for NPY-Y2 hits | shares compounds with NPY-Y2 PAM-ag | Y1 HEK293-CNG cells, membrane potential fluorescence | activation, % at 3.6 µM | actives 20% (n = 450) | AID 1651; in the data active means activation above about 45%;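 further: cells stimulated with submaximal NPY then isoproterenol with phosphodiesterase inhibitor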
NPY-Y1 ag 2: activates human NPY-Y1, counter-screen for NPY-Y2 potentiators | activation, % at 3.6 µM | HEK293 Y1-CNGC, membrane potential fluorescence, agonism | actives 37% (n = 450) | shares compounds with NPY-Y2 PAM-ag;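 active means activation above the mean of DMSO-only control wells plus 3 SD, cut at about 18% in these data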;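 further: cells stimulated with 1 µM isoproterenol plus the PDE inhibitor Ro 20-1724; 0% = isoproterenol with DMSO and no NPY and 100% = 40 nM NPY; Y1 agonists lower the membrane potential dye signal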
CNGC inhibitor: blocks CNG channel activity, counter-screen for NPY-Y2 potentiators. inhibition, % at 3.6 µM. actives 32% (n = 450). AID 1703. HEK293-CNG parental, isoproterenol cAMP, membrane potential fluorescence. shares compounds with NPY-Y2 PAM-ag;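 active means inhibition above the control-well mean plus 3 SD of those wells, cut at about 22% in these data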;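 further: 0% = DMSO with isoproterenol and 100% = DMSO without isoproterenol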
NPY-Y2 ag 2: counter-screen for NPY-Y2 potentiators: agonists of human NPY-Y2. activation, % at 3.6 µM. AID 1710. actives 56% (n = 450). HEK293 Y2/CNGC cells, membrane potential fluorescence, agonist mode. shares compounds with NPY-Y2 PAM-ag;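 active means activation above the mean of solvent-only control wells plus 3 SD, cut at about 10% in these data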;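 further: cells stimulated by isoproterenol with no NPY added so direct agonism is tested; 0% = DMSO with isoproterenol alone and 100% = NPY at EC100 plus isoproterenol; agonism lowers probe fluorescence through less cAMP and CNG channel opening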
An asterisk follows results filed as active; / = not tested or not shown. Unless noted, no stated cut-off is given here; in the data, active means inhibition above about 17%; inactive means the rest.

SMILES	NPY Y2 blocker	NPY-Y2 PAM-ag	NPY-Y1 PAM-ag	NPY Y1 blocker	NPY-Y1 confirm	NPY-Y2 counter	NPY-Y1 agonist	NPY-Y2 agonist	CNGC inh 2	others
Cc1oc2cc(O)ccc2c(=O)c1Oc1ccccc1	4	-11	-14	-1	/	/	/	/	/
CCNNC(=O)C(O)(c1cccc(C)c1)c1cccc(C)c1	5	4	25	0	/	/	/	/	/
CCCCn1nnc(NC(=O)C(c2ccccc2)c2ccccc2)n1	/	-17	64*	2	-8	-5	-2	7	0
CCn1c(SCC(=O)Nc2ccc3c(c2)oc2ccccc23)nnc1-c1ccc(N)cc1	-4	20	46*	1	43	37*	38*	43*	21
Clc1nc(CN2CCOCC2)nc2sc3c(c12)CCC3	/	-5	-17	-4	/	/	/	/	/
OCCCNCc1cccc2ccccc12	4	-10	-18	5	/	/	/	/	/
COc1ccccc1Oc1ccc(-c2cnc3ccccc3n2)cc1[N+](=O)[O-]	/	19	47*	3	36	24	38*	21*	0
C=CCN=c1scc(-c2ccccc2)n1/N=C/c1ccccn1	7	11	18	3	/	/	/	/	/
COc1ccc(OCC(=O)N2CCN(c3cccc(Cl)c3)CC2)cc1	7	8	-9	4	/	/	/	/	/
Cc1cc(C)n(-c2c(F)c(F)c(CO)c(F)c2F)n1	1	12	13	4	/	/	/	/	/
Cc1ccc(-n2ncc3c(SCc4cccnc4)ncnc32)c(C)c1	/	33*	-9	25*	/	/	/	/	/	NPY-Y1 ant conf=13;NPY2 antag ctr=6;NPY-Y2 pot conf=-17;NPY-Y1 potentiator=-60;NPY-Y1 ag 2=-50;CNGC inhibitor=-27;NPY-Y2 ag 2=-23
CC(=O)c1c(C)nc(-c2ccc(Cl)cc2)nc1N	/	-10	88*	-2	4	-2	-12	-8	-6
Cc1ccc(OCCCn2c(=O)sc3ccccc32)cc1	8	-12	-27	17	/	/	/	/	/
CC(NC(=O)c1cnccn1)c1ccc(S(N)(=O)=O)cc1 (centres undefined)	/	5	-6	/	/	/	/	/	/
CCC(C)C1C(C#N)=C(N)Oc2n[nH]c(-c3ccccc3)c21 (centres undefined)	3	24	40*	-3	27	17	27*	23*	17
COc1ccc(C)cc1N=Nc1ccc(O)c2ncccc12	/	20	47*	-10	49*	42*	57*	53*	51*
OCCC1CN(Cc2ccccn2)CCN1C1CCCC1 (centres undefined)	/	-17	14	-3	/	/	/	/	/
Cc1ccccc1NC(=O)c1cc(C(=O)c2cc(Cl)ccc2O)cn(-c2ccccc2C)c1=O	-1	11	2	0	/	/	/	/	/
COC(=O)[C@@H]1CC[C@H](C)[C@@H](c2ccc(C)cc2)N1C(=O)c1ccc(/C=N/OC[C@@H](O)[C@H]2O[C@@H]3OC(C)(C)O[C@@H]3[C@H]2O)cc1	0	16	39*	-3	6	0	-2	6	-10
CC(=O)c1ccc(NC(=S)NC(C)c2ccc(Cl)cc2Cl)cc1 (centres undefined)	/	25	37*	-5	48*	27	37*	35*	36*
Nc1nc(Cl)cc(N2CCC(c3cc(-c4ccc(Cl)cc4)n[nH]3)CC2)n1	-2	33	55*	-5	15	15	1	15*	6
Cc1cc(=O)oc2cc(OCC(=O)OCC(=O)N(C)C3CCS(=O)(=O)C3)ccc12 (centres undefined)	/	-6	6	/	/	/	/	/	/
COC(=O)c1ccc(NC(=O)CN(c2ccc(OC)cc2)S(C)(=O)=O)cc1	-5	9	43*	-7	30	16	41*	33*	32*
Cn1c(C(C#N)C2=C(Cl)C(=O)N(c3ccccc3)C2=O)nc2ccccc21 (centres undefined)	-7	30	36*	-17	71*	60*	83*	72*	58*
C=CCc1ccc(O)c(-c2cc(CC=C)ccc2O)c1	/	15	33*	-8	22	11	12	16*	21
SMILES	NPY Y2 blocker	NPY-Y2 PAM-ag	NPY-Y1 PAM-ag	NPY Y1 blocker	NPY-Y1 confirm	NPY-Y2 counter	NPY-Y1 agonist	NPY-Y2 agonist	CNGC inh 2	others
CN(Cc1nc(-c2cccs2)no1)CC1(N2CCOCC2)CCCCC1	/	-5	-14	6	/	/	/	/	/
CN(Cc1ccccc1)CC(O)COc1ccc(CNCc2cccnc2)cc1 (centres undefined)	/	-16	-19	7	/	/	/	/	/
COc1cccc(NC(=O)c2ccc(NCCCN3CC(C)CC(C)C3)c([N+](=O)[O-])c2)c1 (centres undefined)	/	16	38*	-1	43	26	16	14*	31*
C/C=C(/C)C(=O)O[C@@H]1[C@H](OC(=O)C=C(C)C)c2c(ccc3ccc(=O)oc23)OC1(C)C	4	4	2	6	/	/	/	/	/
O=C(CSc1nnc2ccccn12)Nc1ccccc1C(=O)O	/	11	7	4	/	/	/	/	/
CC(=O)Nc1ccc(S(=O)(=O)NCCC(=O)NCCc2ccc(F)cc2)cc1	-1	15	62*	6	10	1	-5	10	0
CCN1CCC(NC(=O)Nc2cccc(C(F)(F)F)c2)CC1	/	0	36*	-1	2	2	-2	-4	7
Cc1ccc(C)c(C(C)NC(=O)C2C3CCC(O3)C2C(=O)O)c1 (centres undefined)	1	4	-1	2	/	/	/	/	/
